test: Toxicity liver stage against HepG2, at 10uM; assay type: cell-based; set-up: test concentration 10 uM, cell line HepG2-A16-CD81EGFP; settings: human, HepG2-A16-CD81EGFP cells; read-out: INHIBITION
Method in brief: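 Uninfected HepG2-A16-CD81EGFP cells, 3 × 10^3 per well, 1536-well, plated on prespotted compound at 10 μM final, parasite-free screening media added to match infected plates; puromycin 10 μM positive, DMSO 0.5% negative; run in parallel with 48 h PbLuc assay at 37 °C, 5% CO2; viability by CellTiter-Glo luminescence, normalized to controls.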

Row | SMILES | cytotoxicity at 10 µM [%]
1 | COCCNC(=O)c1nc(-c2cn(C)cn2)n2ccccc12 | -104
2 | CC(C)(O)CCc1cccc(C(=O)N2Cc3cnn(CCO)c3C2)c1 | 4.62
3 | COCCN1CCC(C(=O)N(C)Cc2cccc(Cl)c2)C1 (stereo not given) | -28.6
4 | CCC(c1nc(CC(C)C)nn1-c1ccccn1)n1cccn1 (stereo not given) | -8.74
5 | CCc1ncc(C(=O)N2CC(N3CCCCC3)C2)cn1 | -4.68
6 | CC(C)N1CCC(CC(=O)NCc2cc(O)ncn2)CC1 | 7.81
7 | Cc1noc(C)c1CCCNC(=O)C1CCN(C(=O)C2CCC2)CC1 | 3.72
8 | CC1(Cc2cccnc2)NCCc2[nH]cnc21 (stereo not given) | 12.1
9 | CN1CCC(c2n[nH]c(=O)n2-c2cccc(Cl)c2)CC1 | 33.9
10 | CSCC[C@@H](CO)n1ccnc1-c1ccncc1 | 7.21
11 | CC1=CCN(S(=O)(=O)c2cccc(C(=O)N3CCCN(C)CC3)c2)CC1 | -2.36
12 | CC1=NC2(CCN(CC(C)c3ccccc3)CC2)C(=O)N1 (stereo not given) | 5.33
13 | COCCC(=O)N1CCC2(CC1)CC(c1ccccc1)CN(C1CC1)C2 (stereo not given) | -0.173
14 | NC(=O)C1CN(c2ncnc3c2Cc2ccccc2OC3)CCO1 (stereo not given) | 0.0255
15 | CCN1CCC2(CC1)c1nc[nH]c1CCN2S(C)(=O)=O | 6.33
16 | O=C(CC1COCCN1)NCCc1nc(Cc2ccccc2)no1 (stereo not given) | -2.81
17 | CC(CN1CCCC1)C(=O)NCC1CCN(c2cnn(C)c(=O)c2)CC1 (stereo not given) | 0.301
18 | COCC1CCN(S(=O)(=O)NCC2COc3ccccc3C2)CC1 (stereo not given) | 7.64
19 | COc1cccc(CN(C)C(C)c2nccs2)c1OCCn1ccnc1 (stereo not given) | -0.21
20 | Cc1ccc(-c2cc(-c3c(C)nn(CCO)c3C)c(C#N)c(N)n2)cc1 | 15
21 | CCc1cnc(C)nc1NCc1nc(COC)no1 | 3.24
22 | Cc1nnc2n1CCN(C(=O)c1cc3cc(F)ccc3[nH]1)C2 | 3.28
23 | Cc1ccc(OCCC(=O)N2CCCC(n3nc(C)nc3C)C2)cc1 (stereo not given) | -2.15
24 | CCc1csc(C2CCCN(C(=O)c3ccccn3)C2)n1 (stereo not given) | 1.36
25 | CCCn1nc2c(cc1=O)CN(Cc1nc(C)c(C)o1)CC2 | -6.16
26 | O=C1COc2ccc(C(=O)NS(=O)(=O)c3ccccc3Cl)cc2N1 | -7.03
27 | O=C1COc2ccc(C(=O)NS(=O)(=O)c3ccccc3F)cc2N1 | -0.185
28 | O=C(CCCOc1ccccc1)N1CCCC1Cn1cccn1 (stereo not given) | -7.83

Row | SMILES | cytotoxicity at 10 µM [%]
29 | O=C(c1cc(Cl)cc2cccnc12)N1CCN(CCO)CC1 | -2.07
30 | CCc1nnc(NC(=O)Cc2c(C)nc(C)[nH]c2=O)s1 | -14.4
31 | CC(=O)N1CCCN(C(=O)NCCNc2cnccn2)CC1 | -2.28
32 | CN(CC1(O)CCCCC1)C1CCCN(Cc2noc(C3CC3)n2)C1 (stereo not given) | -17.3
33 | CCc1nc(C2CCCN2C(=O)CCc2ccc3c(c2)OCO3)no1 (stereo not given) | -4.62
34 | Cc1cccc(-c2nc(CN3CCCCC3Cn3cncn3)no2)c1 (stereo not given) | -3.2
35 | Cc1noc(CCCC(=O)NC(C)c2ccccn2)n1 (stereo not given) | -10.9
36 | CCc1ccc(C(=O)N2CCN(CCS(C)(=O)=O)CC2)o1 | -8.03
37 | c1cc(NCc2ccncc2)nc(C2CCCN2)c1 (stereo not given) | -2.55
38 | CC(CNCc1ccc(F)cc1)Oc1ccccn1 (stereo not given) | 6.97
39 | c1nc(CN2CCCC(Cc3ccc(NC4CCCC4)nn3)C2)c[nH]1 (stereo not given) | 3.6
40 | CC(C)NC(=O)CC1COC2(CCN(Cc3cccnc3)CC2)C1 (stereo not given) | 0.405
41 | Cc1ccc(CN2CC[C@H]3[C@H]2CCN3S(=O)(=O)C2CC2)s1 | 7.74
42 | O=C([C@@H]1CN(Cc2nccs2)C[C@H]2OCC[C@H]21)N1CCOCC1 | -105
43 | O=C(NC1CC1)[C@@H]1CN(Cc2ccc3c(c2)OCO3)C[C@H]2OCC[C@H]21 | -1.79
44 | CN(C)CCN1CCC2(CCN(C(=O)c3ccncc3)CC2)C1=O | 0.0515
45 | Cc1noc(C)c1CN1C[C@H](C)[C@]2(CCN(Cc3cccnc3)C2=O)C1 | 4.59
46 | Cc1cc(N(C)C)nc(C2CCCNC2)n1 (stereo not given) | -3.55
47 | c1cnc(N2CC3(CCN(Cc4cccnc4)C3)C2)nc1 | -4.87
48 | CO[C@@H]1CCN(S(=O)(=O)N(C)C)[C@@H]2CN(Cc3ccncc3)C[C@@H]21 | 15.1
49 | CCn1ncc2c1C(COCC1CC1)N(Cc1ccccn1)CC2 (stereo not given) | 10.9
50 | CCn1ncc2c1C(COCC1CC1)N(Cc1nccs1)CC2 (stereo not given) | 10.6
51 | CC(C)NC(=O)CC1COC2(CCN(Cc3ccsc3)CC2)C1 (stereo not given) | -1.6
52 | Cc1ccc(CN2CC[C@H]3NC(=O)CC[C@@H]32)o1 | -5.28
53 | CN(C)Cc1nc2c(o1)CN(C(=O)NCc1cccc(F)c1)C2 | 5.32
54 | CC=C(C)C(=O)NS(=O)(=O)c1ccc(C(F)(F)F)cn1 | 3.95
55 | CC(C)NC(=O)CC1[C@H]2CN(C(=O)Cc3ccccn3)C[C@@H]12 (stereo not given in full) | 12

Source: ChEMBL document CHEMBL4513216, “Probing the Open Global Health Chemical Diversity Library for Multistage-Active Starting Points for Next-Generation Antimalarials” (ACS Infect Dis, 2020)
